Experimental data as given in ChEMBL document CHEMBL4819036, “Hepatoprotective Glucosyloxybenzyl 2-Hydroxy-2-isobutylsuccinates from Pleione yunnanensis” (2021).

Assays:
HepG2 = experiment: Hepatoprotective activity against APAP-induced toxicity in human HepG2 cells assessed as cell survival rate at 10 uM after 48 hrs by MTT assay (reference value: 23 %); assay type: functional
L02 = experiment: Hepatoprotective activity against D-GalN-induced toxicity in human HL-7702 cells assessed as cell survival rate at 10 uM preincubated for 48 hrs followed by D-GalN stimulation for 8 hrs by MTT assay (reference value: 33 %); assay type: functional; settings: time 56 hrs
Method in brief: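 Normal human HL-7702 hepatocytes were injured with D-galactosamine at 60 mM, with test compounds at 10 μM. Viability was measured by the MTT method as OD, and survival rate was expressed as a percentage of untreated control cells. Bicyclol at 10 μM served as the positive control. Statistics compared treated cells with the D-GalN model group.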

SMILES	Activity (HepG2)	Activity (L02)
CC(C)C[C@@](O)(CC(=O)OCc1ccc(O[C@@H]2O[C@H](CO)[C@@H](O)[C@H](O)[C@H]2O)cc1)C(=O)OCc1ccc(O[C@@H]2O[C@H](CO)[C@@H](O)[C@H](O)[C@H]2O)cc1	23%	
CC(C)C[C@](CC(=O)OCc1ccc(O[C@@H]2O[C@H](COCc3ccc(O)cc3)[C@@H](O)[C@H](O)[C@H]2O)cc1)(O[C@@H]1O[C@H](CO)[C@@H](O)[C@H](O)[C@H]1O)C(=O)OCc1ccc(O[C@@H]2O[C@H](CO)[C@@H](O)[C@H](O)[C@H]2O)cc1	32%	39%
CC(=O)OC[C@H]1O[C@@H](O[C@@](CC(=O)OCc2ccc(O[C@@H]3O[C@H](CO)[C@@H](O)[C@H](O)[C@H]3O)cc2)(CC(C)C)C(=O)OCc2ccc(O[C@@H]3O[C@H](CO)[C@@H](O)[C@H](O)[C@H]3O)cc2)[C@H](O)[C@@H](O)[C@@H]1O	14%	39%
CC(C)C[C@@](O)(CC(=O)OCc1ccc(O[C@@H]2O[C@H](CO)[C@@H](O)[C@H](O)[C@H]2O)cc1)C(=O)OCc1ccc(O[C@@H]2O[C@H](CO)[C@@H](O)[C@H](O)[C@H]2OCc2ccc(O)cc2)cc1	19%	49%
CC(C)C[C@](CC(=O)OCc1ccc(O[C@@H]2O[C@H](CO)[C@@H](O)[C@H](O)[C@H]2O)cc1)(O[C@@H]1O[C@H](CO)[C@@H](O)[C@H](O)[C@H]1OC(=O)/C=C/c1ccc(O[C@@H]2O[C@H](CO)[C@@H](O)[C@H](O)[C@H]2O)cc1)C(=O)OCc1ccc(O[C@@H]2O[C@H](CO)[C@@H](O)[C@H](O)[C@H]2O)cc1	25%	43%
COC(=O)C[C@](O)(CC(C)C)C(=O)OCc1ccc(O[C@@H]2O[C@H](CO)[C@@H](O)[C@H](O)[C@H]2O)cc1	28%	64%
CC(C)C[C@](CC(=O)OCc1ccc(O[C@@H]2O[C@H](CO)[C@@H](O)[C@H](O)[C@H]2O)cc1)(O[C@@H]1O[C@H](CO)[C@@H](O)[C@H](O)[C@H]1OC(=O)/C=C\c1ccc(O)cc1)C(=O)OCc1ccc(O[C@@H]2O[C@H](CO)[C@@H](O)[C@H](O)[C@H]2O)cc1	21%	39%
CC(C)C[C@](CC(=O)OCc1ccc(O[C@@H]2O[C@H](CO)[C@@H](O)[C@H](O)[C@H]2O)cc1)(O[C@@H]1O[C@H](CO)[C@@H](O)[C@H](O)[C@H]1O)C(=O)OCc1ccc(O[C@@H]2O[C@H](CO)[C@@H](O)[C@H](O)[C@H]2O)cc1	35%	
CC(C)C[C@](CC(=O)OCc1ccc(O[C@@H]2O[C@H](CO)[C@@H](O)[C@H](O)[C@H]2O)cc1)(O[C@@H]1O[C@H](CO)[C@@H](O)[C@H](O)[C@H]1OC(=O)/C=C/c1ccc(O)cc1)C(=O)OCc1ccc(O[C@@H]2O[C@H](CO)[C@@H](O)[C@H](O)[C@H]2O)cc1	23%	52%
CC(C)C[C@@](O)(CC(=O)OCc1ccc(O[C@@H]2O[C@H](COCc3ccc(O)cc3)[C@@H](O)[C@H](O)[C@H]2O)cc1)C(=O)OCc1ccc(O[C@@H]2O[C@H](CO)[C@@H](O)[C@H](O)[C@H]2O)cc1	27%	60%
CC(C)C[C@@](O)(CC(=O)OCc1ccc(O[C@@H]2O[C@H](CO)[C@@H](O)[C@H](O)[C@H]2O)cc1)C(=O)OCc1ccc(O[C@@H]2O[C@H](COCc3ccc(O)cc3)[C@@H](O)[C@H](O)[C@H]2O)cc1	28%	55%
CC(C)C[C@](CC(=O)O)(O[C@@H]1O[C@H](CO)[C@@H](O)[C@H](O)[C@H]1O)C(=O)OCc1ccc(O[C@@H]2O[C@H](CO)[C@@H](O)[C@H](O)[C@H]2O)cc1	27%	
CC(C)C[C@@](O)(CC(=O)O)C(=O)OCc1ccc(O[C@@H]2O[C@H](CO)[C@@H](O)[C@H](O)[C@H]2O)cc1	28%	
CC(C)C[C@](O)(C(=O)OCc1ccc(O[C@@H]2O[C@H](CO)[C@@H](O)[C@H](O)[C@H]2O)cc1)[C@H](O)C(=O)OCc1ccc(O[C@@H]2O[C@H](CO)[C@@H](O)[C@H](O)[C@H]2O)cc1	23%	
CC(C)C[C@@](O)(CC(=O)OCc1ccc(O[C@@H]2O[C@H](CO[C@@H]3O[C@H](CO)[C@@H](O)[C@H](O)[C@H]3O)[C@@H](O)[C@H](O)[C@H]2O)cc1)C(=O)OCc1ccc(O[C@@H]2O[C@H](CO)[C@@H](O)[C@H](O)[C@H]2O)cc1	28%	38%
CC(C)C[C@](CC(=O)OCc1ccc(O[C@@H]2O[C@H](CO)[C@@H](O)[C@H](O)[C@H]2O)cc1)(O[C@@H]1O[C@H](CO)[C@@H](O)[C@H](O)[C@H]1OC(=O)/C=C\c1ccc(O[C@@H]2O[C@H](CO)[C@@H](O)[C@H](O)[C@H]2O)cc1)C(=O)OCc1ccc(O[C@@H]2O[C@H](CO)[C@@H](O)[C@H](O)[C@H]2O)cc1	17%	38%
CC(C)C[C@@](O)(CC(=O)OCc1ccc(O[C@@H]2O[C@H](CO)[C@@H](O)[C@H](O)[C@H]2O)cc1)C(=O)OCc1ccc(O[C@@H]2O[C@H](CO[C@@H]3O[C@H](CO)[C@@H](O)[C@H](O)[C@H]3O)[C@@H](O)[C@H](O)[C@H]2O)cc1	39%	36%
COC(=O)c1cc(OC)c2c(c1-c1c(CO)cc(OC)c3c1OCO3)OCO2 [BICYCLOL]	32%	47%
